SR-BI HDL uptake: inhibitors of SR-BI mediated HDL lipid uptake, primary screen, ldlA[mSR-BI] cells, fluorescence, single point. inhibition, % at 12.5 µM. 320,000 compounds, 0.96% hits. ldlA[mSR-BI] CHO cells, DiI-HDL uptake fluorescence, 3 h. Scavenger receptor class B member 1 (Mus musculus), Q61009. AID 488896, 2010;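 active means mean replicate inhibition of at least 70% and a set share of replicates each scoring 70 or more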;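 further: 0% = median of neutral control wells and 100% = median of positive control wells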
GASC-1 inh: inhibitors of GASC-1 histone demethylase, primary screen, biochemical, fluorescence, DELFIA europium; inhibition, % at 2.35 µM; 330,000 compounds, 0.069% hits; Lysine-specific demethylase 4C (Homo sapiens), Q9H3R0; GST-JMJD2C(1-420) H3K9me3 demethylation;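 active means more than half of a compound's replicate wells show inhibition beyond 50%, single wells judged on their own value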;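 further: signal counts dimethyl H3K9 product captured on neutravidin plate; 0% = median of DMSO wells and 100% = 0.3 times that DMSO median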
Target sequence (Q9H3R0 1-420 limits assumed): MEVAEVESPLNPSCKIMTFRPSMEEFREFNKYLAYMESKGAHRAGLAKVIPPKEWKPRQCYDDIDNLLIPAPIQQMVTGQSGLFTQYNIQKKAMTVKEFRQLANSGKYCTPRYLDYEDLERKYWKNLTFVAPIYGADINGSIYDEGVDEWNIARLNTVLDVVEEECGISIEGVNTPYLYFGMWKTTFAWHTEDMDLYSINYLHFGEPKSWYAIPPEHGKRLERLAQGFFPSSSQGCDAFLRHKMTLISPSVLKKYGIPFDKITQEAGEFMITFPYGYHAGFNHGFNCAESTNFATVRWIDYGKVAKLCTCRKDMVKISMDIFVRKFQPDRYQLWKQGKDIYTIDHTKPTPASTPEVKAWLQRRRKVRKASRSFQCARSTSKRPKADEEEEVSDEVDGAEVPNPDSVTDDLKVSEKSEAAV
GAA850 FXN act: FXN promoter activators, primary screen, cell-based, luciferase luminescence, HEK293 lucGAA850 | HEK293 lucGAA850 FXN promoter luciferase reporter, 24 h; percent of 10 µM SAHA response | activation, % at 6 µM | 360,000 compounds, 0.56% hits | AID 540364, 2011;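 active means activation above the average of all compounds screened plus 3 SD, cutoff fixed separately per campaign, cut at about 7.5% in these data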;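 further: 0% = DMSO wells and 100% = 10 µM SAHA wells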
SR-BI DiI-HDL act: activators of SR-BI mediated DiI-HDL uptake, primary screen, ldlA[mSR-BI] CHO cells, DiI fluorescence | 320,000 compounds, 0.096% hits | activation, % at 12.5 µM | AID 504775, 2011 | 3 h; 100 = double the neutral-control signal;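 active means mean replicate activation of at least 60% and every replicate at or above 60%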;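 further: 0% = median plate neutral-control signal and 100% = twice that signal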
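System: CHO ldlA[mSR-BI] cells / Medium: HEPES-buffered (25 mM, pH 7.4) F12 plus 0.5% BSA / Probe or stimulus: labelled HDL, 10 µg/mL / Doses: single compound concentration, delivered by pin transfer / Schedule: 3 h, 37 °C / Measured by: DiI fluorescence, bottom read / Measure: cell-associated DiI fluorescence as measure of HDL uptake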
AHR activator: AHR activators, primary screen, cell-based, luminescence, luciferase reporter, human. Aryl hydrocarbon receptor (Homo sapiens), P35869. AID 2796, 2010. 320,000 compounds, 2.5% hits. activation, % at 5 µM. AHR-responsive luciferase reporter cells; in the data active means activation above about 47%;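 further: 0% = vehicle wells and 100% = reference agonist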
An asterisk follows results filed as active. Only some compounds are listed: those with a hit (about 3.7% of all), similar ones and a draw of the others.

C(=N\NC1=Nc2cccc3cccc1c23)/c1cccnc1 was read as SR-BI HDL uptake 21, GASC-1 inh 7, GAA850 FXN act 4, SR-BI DiI-HDL act -21 and AHR activator 74*.
`Oc1ccc(C2Nc3cccc4cccc(c34)N2)c(O)c1` gave SR-BI HDL uptake 91*, GASC-1 inh 1, GAA850 FXN act 1, SR-BI DiI-HDL act -91 and AHR activator 3.
Cc1ccc(C(=O)Nc2ccc(Nc3ccccc3)cc2)cc1C was read as SR-BI HDL uptake 99*, GASC-1 inh -1, GAA850 FXN act 0, SR-BI DiI-HDL act -99 and AHR activator -5.
Screening Cc1cc(NC(=O)C2CCCCC2)n(-c2nc3ccccc3[nH]2)n1 returned SR-BI HDL uptake 58, GASC-1 inh -6, GAA850 FXN act 3, SR-BI DiI-HDL act -58 and AHR activator 31.
`CCN(CC)C(=O)CSc1nc(C)cc(C)n1` gave SR-BI HDL uptake -15, GASC-1 inh 2, GAA850 FXN act 1, SR-BI DiI-HDL act 15 and AHR activator 1.
Screening C/C(=C/C(=O)O)C(=O)Nc1cccc(C(F)(F)F)c1 returned SR-BI HDL uptake -13, GASC-1 inh -1, GAA850 FXN act 3, SR-BI DiI-HDL act 13 and AHR activator 5.
`O=[N+]([O-])c1ccc(Nc2nc(N/N=C/c3cccc(F)c3)nc(N3CCCC3)n2)cc1` gave SR-BI HDL uptake 34, GASC-1 inh -11, GAA850 FXN act -1, SR-BI DiI-HDL act -34 and AHR activator 145*.
Screening CCOC(=O)c1[nH]cc(-c2ccccc2)c1N1CCOCC1 returned SR-BI HDL uptake 6, GASC-1 inh -6, GAA850 FXN act 1, SR-BI DiI-HDL act -6 and AHR activator 49*.
For N=c1nc(-c2ccccc2)ccn1O the results were SR-BI HDL uptake -5, GASC-1 inh 53*, GAA850 FXN act 1, SR-BI DiI-HDL act 5 and AHR activator 10.
For Oc1ccccc1-c1ccn[nH]1 the results were SR-BI HDL uptake -7, GASC-1 inh 0, GAA850 FXN act 1, SR-BI DiI-HDL act 7 and AHR activator 2.
COc1ccccc1NC(=O)c1c[nH]c2ccccc12 was read as SR-BI HDL uptake 23, GASC-1 inh 5, GAA850 FXN act 1, SR-BI DiI-HDL act -23 and AHR activator 61*.
Cc1ccc(C(=O)Nc2ccc(Cl)cn2)cc1 was read as SR-BI HDL uptake 18, GASC-1 inh -9, GAA850 FXN act -5, SR-BI DiI-HDL act -18 and AHR activator 2.
Cc1cnc(C(=O)OCC(=O)Nc2ccccc2[N+](=O)[O-])cn1 was read as SR-BI HDL uptake -10, GASC-1 inh 1, GAA850 FXN act 0, SR-BI DiI-HDL act 10 and AHR activator 20.
For COCn1c(-c2ccc(OC)c(OC)c2)nc2ccccc21 the results were SR-BI HDL uptake 5, GASC-1 inh -4, GAA850 FXN act 4, SR-BI DiI-HDL act -5 and AHR activator 7.
`Cc1cc(C)c(NC(=O)CN(C)C(=O)C2CC(=O)N(c3cccc4ccccc34)C2)c(C)c1` (configuration not stated) gave SR-BI HDL uptake 30, GAA850 FXN act 0 and AHR activator 10.
`O=C(CCCc1c[nH]c2ccccc12)N1CCOCC1` gave SR-BI HDL uptake 1, GASC-1 inh -6, GAA850 FXN act 1, SR-BI DiI-HDL act -1 and AHR activator 6.
Screening COCCNC(=S)N/N=C(\C)c1cc2ccccc2o1 returned SR-BI HDL uptake -3, GASC-1 inh 5, GAA850 FXN act 1, SR-BI DiI-HDL act 3 and AHR activator 68*.
Screening COc1ccc(C(=O)Nc2ccccc2N2CCOCC2)cc1Br returned SR-BI HDL uptake 80*, GASC-1 inh -6, GAA850 FXN act -1, SR-BI DiI-HDL act -80 and AHR activator 12.
For Cc1ccc(C(=O)N/C(=C/c2ccc(-c3cccc([N+](=O)[O-])c3)o2)C(=O)NC(C)C)cc1 the results were SR-BI HDL uptake 83*, GASC-1 inh 7, GAA850 FXN act -2, SR-BI DiI-HDL act -83 and AHR activator 10.
`COc1cc(C(CCN2CCCC2)c2c(OC)cc(OC)c3c(-c4ccccc4)cc(=O)oc23)cc(OC)c1OC` (configuration not stated) gave SR-BI HDL uptake -12, GASC-1 inh -8, GAA850 FXN act 1, SR-BI DiI-HDL act 12 and AHR activator 2.
`O=C(c1ccc(Cl)cc1Cl)C1(n2cncn2)Oc2ccccc2C1O` (configuration not stated) gave SR-BI HDL uptake -14, GASC-1 inh 127, GAA850 FXN act 3, SR-BI DiI-HDL act 14 and AHR activator 66*.
Screening CCN(c1ccccc1)S(=O)(=O)c1ccc(Oc2ccc(-n3ccnc3)cc2)nc1 returned SR-BI HDL uptake 29, GASC-1 inh -2, GAA850 FXN act 0, SR-BI DiI-HDL act -29 and AHR activator 59*.
For COc1ccccc1CNC(=O)c1cccc2c1C(=O)N(Cc1cccnc1)C2 the results were SR-BI HDL uptake 5, GASC-1 inh -23, GAA850 FXN act 1, SR-BI DiI-HDL act -5 and AHR activator 5.
For O=C(CCN1C(=O)COc2ccccc21)NCCCN1CCCC1 the results were SR-BI HDL uptake -2, GASC-1 inh 6, GAA850 FXN act 3, SR-BI DiI-HDL act 2 and AHR activator 1.
For O=C(N=Nc1c(O)[nH]c2ccccc12)c1ccc(CN2CCOCC2)cc1 the results were SR-BI HDL uptake -3, GASC-1 inh 4, GAA850 FXN act 2, SR-BI DiI-HDL act 3 and AHR activator 1.
`COc1cccc(/C=N/NC(=O)c2ccc3nc[nH]c3c2)c1O` gave SR-BI HDL uptake 38, GASC-1 inh 1, GAA850 FXN act 1, SR-BI DiI-HDL act -38 and AHR activator 7.
For Cc1[nH]n(-c2ccccc2)c(=O)c1/C=N/NC(=O)c1ccccc1F the results were SR-BI HDL uptake 106*, GASC-1 inh 3, GAA850 FXN act 5, SR-BI DiI-HDL act -106 and AHR activator 15.
`CCOc1ccccc1N(CC(=O)Nc1ccc2c(c1)OCO2)S(C)(=O)=O` gave SR-BI HDL uptake -2, GASC-1 inh -22, GAA850 FXN act 1, SR-BI DiI-HDL act 2 and AHR activator 69*.
Cc1ccccc1N(CC(=O)Nc1ccc(F)cc1)S(C)(=O)=O was read as SR-BI HDL uptake 7, GASC-1 inh 7, GAA850 FXN act 1, SR-BI DiI-HDL act -7 and AHR activator 69*.
Screening CCCCc1nnc(NC(=O)CCS(=O)(=O)c2ccc(Cl)cc2)s1 returned SR-BI HDL uptake -7, GASC-1 inh 2, GAA850 FXN act -2, SR-BI DiI-HDL act 7 and AHR activator 6.
`NC(=NCc1ccccc1)C(N=Nc1ccccc1)C(=O)NCc1ccccc1` (configuration not stated) gave SR-BI HDL uptake 28, GAA850 FXN act 0 and SR-BI DiI-HDL act -28.
`CCOC(=O)N1CCN(C(=O)c2cc3cc(F)ccc3[nH]2)CC1` gave SR-BI HDL uptake -20, GASC-1 inh 8, GAA850 FXN act 1, SR-BI DiI-HDL act 20 and AHR activator 58*.

Compound activity: PubChem, several laboratories
